# The list is not random: actives were taken first. Their share in the collection is about 3.7%.
# AHR activator: activators of human aryl hydrocarbon receptor. P35869. AHR-responsive luciferase reporter cells, luminescence. activation, % at 5 µM. actives 2.5% (n = 320,000). AID 2796; in the data active = activation above about 47%;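 note: 0% = vehicle wells and 100% = reference agonist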
# FXN GAA850 act: activators of GAA850 frataxin (FXN) promoter; HEK293 lucGAA850 FXN promoter luciferase reporter, 24 h; percent of 10 µM SAHA response; activation, % at 6 µM; actives 0.56% (n = 360,000);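 active = activation above the average of all compounds screened plus 3 SD, cutoff fixed separately per campaign, cut at about 7.5% in these data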;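 note: 0% = DMSO wells and 100% = 10 µM SAHA wells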
# SR-BI HDL uptake: inhibitors of mouse SR-BI mediated HDL lipid uptake; inhibition, % at 12.5 µM; Q61009; actives 0.96% (n = 320,000); ldlA[mSR-BI] CHO cells, DiI-HDL uptake fluorescence, 3 h;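 active = mean replicate inhibition of at least 70% and a set share of replicates each scoring 70 or more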;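 note: 0% = median of neutral control wells and 100% = median of positive control wells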
# Target sequence (Q61009 whole entry, looked up): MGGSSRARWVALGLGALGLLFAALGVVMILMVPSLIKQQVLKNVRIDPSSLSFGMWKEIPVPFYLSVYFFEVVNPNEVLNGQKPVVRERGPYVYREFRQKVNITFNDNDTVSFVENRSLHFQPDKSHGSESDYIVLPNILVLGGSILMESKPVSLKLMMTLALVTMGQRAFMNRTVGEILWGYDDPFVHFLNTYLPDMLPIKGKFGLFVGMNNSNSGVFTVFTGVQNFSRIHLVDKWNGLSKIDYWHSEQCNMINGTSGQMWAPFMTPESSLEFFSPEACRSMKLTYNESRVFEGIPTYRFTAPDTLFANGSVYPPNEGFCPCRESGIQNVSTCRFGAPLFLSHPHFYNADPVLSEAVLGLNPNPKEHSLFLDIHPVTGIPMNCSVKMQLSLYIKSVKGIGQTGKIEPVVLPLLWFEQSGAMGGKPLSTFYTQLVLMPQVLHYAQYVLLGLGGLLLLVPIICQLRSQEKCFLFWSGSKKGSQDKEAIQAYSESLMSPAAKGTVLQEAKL
# GASC-1 inh: human JMJD2C demethylase inhibition; GST-JMJD2C(1-420) H3K9me3 demethylation, DELFIA europium; Q9H3R0; inhibition, % at 2.35 µM; AID 2099; actives 0.069% (n = 330,000);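 active = more than half of a compound's replicate wells show inhibition beyond 50%, single wells judged on their own value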;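 note: signal counts dimethyl H3K9 product captured on neutravidin plate; 0% = median of DMSO wells and 100% = 0.3 times that DMSO median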
# SR-BI DiI-HDL act: activators of SR-BI mediated HDL lipid uptake | activation, % at 12.5 µM | actives 0.096% (n = 320,000) | AID 504775 | CHO ldlA[mSR-BI] cells, DiI-HDL uptake fluorescence, 3 h; 100 = double the neutral-control signal;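 active = mean replicate activation of at least 60% and every replicate at or above 60%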;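 note: 0% = median plate neutral-control signal and 100% = twice that signal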
#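 System: CHO ldlA[mSR-BI] cells / Medium: HEPES-buffered (25 mM, pH 7.4) F12 plus 0.5% BSA / Probe or stimulus: labelled HDL, 10 µg/mL / Doses: single compound concentration, delivered by pin transfer / Schedule: 3 h, 37 °C / Measured by: DiI fluorescence, bottom read / Measure: cell-associated DiI fluorescence as measure of HDL uptake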
# AHR act cf: confirmation of human aryl hydrocarbon receptor activators | AID 2845 | shares compounds with AHR activator | activation, % at 9 µM | actives 87% (n = 2,300) | human cells, AHR-responsive luciferase reporter, luminescence; in the data active = activation above about 49%;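 note: HepG2 hepatoma cells carrying a DRE-driven firefly luciferase reporter; 0% = vehicle wells and 100% = reference agonist wells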
# PXR act counter: PXR activation, counter-screen for AHR activators; shares compounds with AHR activator; cell-based PXR reporter, luciferase luminescence; activation, % at 11.6 µM; actives 88% (n = 2,300); AID 434939; in the data active = activation above about 11%;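 note: human hepatoma DPX-2 cells expressing full-length human PXR; 0% = DMSO and 100% = reference agonist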
# * marks the source's active call; other numbers are inactive results; i = inactive; x = no result given.
SMILES,AHR activator,FXN GAA850 act,SR-BI HDL uptake,GASC-1 inh,SR-BI DiI-HDL act,AHR act cf,PXR act counter
CN(C)C(=O)CSc1ccccc1C(=O)OCC(=O)NC1CC1,2.0,0.8,7.9,9.9,-7.9,x,x
Cn1c(=O)cc(Nc2ccccc2)c2c(=O)n(-c3ccccc3)c(=O)n(-c3ccccc3)c21,-0.9,0.2,8.7,-0.1,-8.7,x,x
Nc1nc2ccccc2n1/N=C/c1ccc(Br)cc1,87.9*,3.0,-13.8,5.8,13.8,102.3*,18.9*
Cc1nc(CSc2n[nH]c(=O)n2-c2cccc(F)c2)cs1,0.1,-1.1,-10.3,x,10.3,x,x
Nc1ccccc1SSc1ccccc1N,18.7,3.6,-10.6,24.2,10.6,x,x
NNC(=O)c1ccccc1CO,1.6,x,x,-4.8,x,x,x
CN(C)S(=O)(=O)Oc1ccccc1C(=O)Nc1ccc(F)cc1F,124.3*,1.5,19.8,2.2,-19.8,92.8*,154.4*
Cc1csc(N/N=C/c2ccccc2F)n1,40.7,3.5,8.3,-1.9,-8.3,x,x
O=C(CSc1nnc(CNC(=O)c2ccco2)o1)Nc1ccc(F)cc1F,8.2,-0.5,-12.5,-2.2,12.5,x,x
O=c1c2ccccc2cnn1-c1ccc(Cl)cc1,133.5*,7.1,-5.7,-3.2,5.7,116.9*,47.1*
NNC(=O)c1[nH]c2ccccc2c1-c1ccccc1,93.7*,-2.2,17.9,-5.5,-17.9,16.9,9.6
N/C(=N\OC(=O)c1ccccc1Cl)c1cccnc1,102.1*,2.6,-7.5,2.5,7.5,103.9*,5.2
COc1cc2c(cc1OC)CC(=O)NC=C2,-1.5,0.0,-14.9,0.5,14.9,x,x
O=C(O)/C=C\C(=O)Nc1ccccc1C(=O)N1CCC(O)(c2ccc(Cl)cc2)CC1,x,1.6,-31.9,x,31.9,x,x
CC(OC(=O)c1ccccc1Oc1ccccc1)C(=O)NC1CC1 (stereo not given),1.1,0.2,1.2,8.3,-1.2,x,x
CC(C)[C@H](NC(=O)N1CCn2c1nc1ccccc12)C(=O)NCc1ccccc1Cl,9.3,-0.2,4.5,14.5,-4.5,x,x
COC(=O)c1cnc2c(c(C)nn2C)c1OC,-0.7,0.8,-4.5,-5.9,4.5,x,x
Cc1ccc2c(c1)/C(=C/c1ccco1)C(=O)N2,115.6*,3.6,0.0,11.5,0.0,99.2*,22.9*
O=C(Nc1ccccc1)c1ccc(NC(=O)C2CC2)cc1,-1.6,3.5,41.0,-3.7,-41.0,x,x
CCOC(CNC(=O)c1cccn2c(=O)c3cc(Cl)ccc3nc12)OCC,82.5*,-2.7,7.1,-0.8,-7.1,133.5*,13.6*
Cc1ccc2nc(NCc3ccccc3)[nH]c2c1,83.6*,0.1,17.4,16.0,-17.4,55.4*,207.9*
Cc1csc(SCC(=O)Nc2ccc(Cl)cn2)n1,98.2*,1.5,13.4,-1.0,-13.4,98.4*,x
Cc1cc(Nc2ccc(Br)c(C)c2)n2nc(C)nc2n1,84.8*,1.9,0.6,-2.5,-0.6,46.3,12.2*
Cc1ccsc1C(=O)OCC(=O)c1cc(C)n(C)c1C,0.2,-6.2,6.4,-5.4,-6.4,x,x
O=C(/C=C/c1ccc(OC2CSC2)cc1)c1ccccc1,5.7,-0.5,-30.9,-7.8,30.9,x,x
SMILES,AHR activator,FXN GAA850 act,SR-BI HDL uptake,GASC-1 inh,SR-BI DiI-HDL act,AHR act cf,PXR act counter
CN1CCN(/N=C/c2nc(-c3ccccc3)n3ccccc23)CC1,102.2*,1.7,-8.9,-13.2,8.9,64.7*,15.9*
CC(=O)N(c1ccc(Cl)cc1)c1nc(C)cc(C)c1C#N,101.7*,3.4,-17.7,-0.2,17.7,112.2*,109.7*
CC(C)Cn1cc(Cl)c(=O)n(CC(C)C)c1=O,0.4,1.1,-16.0,2.6,16.0,x,x
CN(C)c1cc(O)c(C(=S)Nc2ccccc2)c(N(C)C)c1,125.5*,3.0,45.5,62.7,-45.5,101.9*,114.6*
CCCn1c(O)c(N=NC(=O)c2ccco2)c2ccccc21,86.6*,0.8,-0.4,0.1,0.4,87.6*,50.0*
CCC(C)n1ncn(-c2ccc(N3CCN(c4ccc(O)cc4)CC3)cc2)c1=O (stereo not given),1.5,1.4,21.5,4.8,-21.5,x,x
O=C(N/N=C/c1sc(=O)[nH]c1-[n+]1ccc2ccccc2c1)c1ccccc1[O-],83.8*,3.3,-9.8,-0.7,9.8,71.3*,11.5*
O=C(NCCc1csc(-c2cccnc2)n1)c1ccccc1,3.9,0.1,-3.1,-0.1,3.1,x,x
CCN(CC)C(=O)c1cn(CC)c(=O)c2cc(OC)c(OC)cc12,-1.9,0.4,-41.8,1.3,41.8,x,x
Cc1ccc(Nc2cc(C)nc3nc(C)nn23)cc1,124.4*,-0.1,-12.8,-5.4,12.7,13.7,8.5
COc1ccc2sc(-c3ccc(N(C)C)cc3)c(C#CCCO)c2c1,108.8*,5.1,95.8*,-6.6,-95.8,129.1*,19.1*
c1ccc(-c2cc3c(-n4cccc4)ncnc3o2)cc1,85.6*,2.7,34.5,1.3,-34.5,105.0*,23.0*
O=C(NCc1cccc(F)c1)C1CCC(=O)N(C2CC2)C1 (stereo not given),-0.5,1.8,-22.3,4.5,22.3,x,x
CCc1cccc(NC(=O)CCC(=O)N2CCSc3ccccc32)c1,2.4,-0.9,-16.2,0.3,16.2,x,x
CCn1cc(SCC(=O)NCC2CCCO2)c2ccccc21 (stereo not given),7.9,-0.6,9.2,1.5,-9.2,x,x
COc1cccc(C(=O)Nc2c(C(N)=O)oc3ccccc23)c1,94.1*,1.7,20.8,-5.7,-20.8,132.7*,21.4*
O=C1Nc2ccccc2/C1=C/c1ccccc1F,94.0*,5.3,13.3,-7.8,-13.3,93.3*,16.6*
O=C(Nc1ccc2c(c1)OCO2)c1ccc(Cl)s1,113.4*,4.2,8.2,i,-8.2,85.1*,34.3*
Nc1nc(NCC2CCCO2)nc(Nc2cccc(Cl)c2)c1[N+](=O)[O-] (stereo not given),99.0*,3.0,-7.7,-20.2,7.7,27.3,16.2*
N#CC1=C(N)Oc2n[nH]c(-c3ccc(F)cc3)c2C1c1cccc(OC(=O)N2CCOCC2)c1 (stereo not given),106.2*,2.7,23.8,0.4,-23.8,115.4*,31.6*
O=S(=O)(/N=C(/c1ccccc1)N1CCOCC1)c1ccc(Br)cc1,2.1,0.0,-23.8,-1.2,23.8,x,x
Cn1cc(SCC(=O)NC2CCCCC2)c2ccccc21,88.2*,-1.3,11.2,1.6,-11.2,6.3,108.3*

# From PubChem
